Results collected from several papers.

Cn1nc2c(=O)n(C3CC3)ncc2c1[C@](O)(c1cnc(C(F)(F)F)c(Cl)c1)C(F)(F)F
hepatocyte CLint (metabolic stability; male Sprague-Dawley rat, hepatocytes; 0.5 µM, pH 7.4): 0.9 µL/min/10⁶ cells

Cc1ccc(Cn2cc(C(=O)NN)c(=O)c3cc(Oc4ccccc4)ccc32)cc1
microsomal CLint (metabolic stability; male rat, liver microsomes; 1 µM): < 11.6 µL/min/mg

COc1ccc2c(C[Se][C@@H]3O[C@H](CO)[C@H](O)[C@H](O)[C@H]3O)cc(=O)oc2c1
CC50 (THP-1; cell growth or viability, WST-1; 24 h): > 100 µM

COC(=O)COc1c(Cc2cc(C(C)(C)CC(C)(C)C)cc(-n3nc4ccccc4n3)c2OCC(=O)OC)cc(C(C)(C)CC(C)(C)C)cc1-n1nc2ccccc2n1
viability (MCF7; cell growth or viability, MTT; 10 µM, 48 h): 4.9%

CC1(F)CN(C(=O)Cn2c(=O)c(C(=O)NCc3ccc(Cl)cc3)cc3nc(N4CCNC4=O)cnc32)C1
CC50 (B-95-8; cell growth or viability, ATP luminescence; 5 days): 3.59 µM

CN/C(=N/CCSCc1nc[nH]c1C)NC#N
hepatocyte CLint (metabolic stability; human, hepatocytes; 0.5 µM, pH 7.4): 2.15 µL/min/10⁶ cells

CN1CCN(c2cnc3c(cc(C(=O)NCc4ccc(Cl)cc4)c(=O)n3CC(=O)N3CC(C)(F)C3)n2)C1=O
CC50 (B-95-8; cell growth or viability, ATP luminescence; 5 days): 4.61 µM

CC(=O)OC[C@H]1O[C@@H]([Se]Cc2ccc3ccccc3n2)[C@H](OC(C)=O)[C@@H](OC(C)=O)[C@@H]1OC(C)=O
CC50 (THP-1; cell growth or viability, WST-1; 24 h): ~50 µM
